Assay results from ChEMBL document CHEMBL1817604, “Synthesis and biological evaluation of 1-(4'-Indolyl and 6'-Quinolinyl) indoles as a new class of potent anticancer agents” (Eur J Med Chem, 2011).

Assays:
[1] = tested on: HT-29; assay: Antiproliferative activity against human HT-29 cells after 72 hrs by methylene blue assay; type: functional, cell-based; conditions: HT-29, 72 h
Outline: (§1)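 Lines kept in RPMI-1640 with 5% fetal bovine serum. Log-phase cells seeded at 5000 cells/mL/well in 24-well plates, then exposed to compound.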

[2] = species: Bos taurus; assay: Displacement of [3H]colchicine from biotin-labeled bovine brain tubulin at 5 uM after 2 hrs by liquid scintillation counter
[3] = tested on: NCI-H460; assay: Antiproliferative activity against human H460 cells after 72 hrs by methylene blue assay; type: functional, cell-based; conditions: NCI-H460, 72 h
Outline: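 Log-phase cells seeded at 5000 cells/mL/well in 24-well plates, then exposed to compound.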

[4] = tested on: MKN-45; assay: Antiproliferative activity against human MKN45 cells after 72 hrs by methylene blue assay; type: functional, cell-based; conditions: MKN-45, 72 h; outline: as §1
[5] = Antiproliferative activity against human KB-VIN10 cells over-expressing P-gp 170/MDR1 after 72 hrs by methylene blue assay; type: functional, cell-based; conditions: KB-VIN10, 72 h
Outline: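 KB-VIN10 is a P-gp 170/MDR1-overexpressing subline derived from KB by continuous exposure to rising vincristine. It is maintained in growth medium with 10 nM vincristine. Log-phase cells seeded at 5000 cells/mL/well in 24-well plates before compound exposure.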

[6] = Inhibition of bovine brain tubulin polymerization after 30 mins by turbidimetry analysis
[7] = tested on: KB; assay: Antiproliferative activity against human KB cells after 72 hrs by methylene blue assay; type: functional, cell-based; outline: as §1
[8] = Inhibition of tubulin polymerization
Outline: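 Bovine brain MAP-rich tubulin, 4 mg/mL in 100 mM PIPES (pH 6.9), 2 mM MgCl₂, 1 mM GTP, […] per well, with test compound or 2% (v/v) DMSO control. Turbidity read at 350 nm, 37 °C, every 30 s for 30 min.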

SMILES | IC50 [1] [µM] | Activity [2] [%] | IC50 [3] [µM] | IC50 [4] [µM] | IC50 [5] [µM] | IC50 [6] [µM] | IC50 [7] [µM] | IC50 [8] [µM]
COc1ccc(-n2ccc3c(OC)c(OC)c(OC)cc32)c(N)c1 | 0.101 | 44 | 0.096 | 0.049 | 0.05 | 4.7 | 0.102 | 
COc1ccc2ccc3cc(OC)c(OC)c(OC)c3c2c1 |  |  |  |  |  |  |  | > 40
COc1cc2c(ccn2-c2cccc3ncccc23)c(OC)c1OC | 0.921 |  | 0.955 | 0.682 | 0.535 |  | 0.9 | 
COc1ccc(-n2ccc3c(OC)c(OC)c(OC)cc32)cc1N | 4.15 |  | 2.39 | 1.54 | 1.38 |  | 3.25 | 
COc1ccc2nc(-n3ccc4c(OC)c(OC)c(OC)cc43)ccc2c1 | 3.65 |  | 6.17 | 11.5 | 9.11 |  | 7.37 | 
COc1ccc(-n2ccc3c(OC)c(OC)c(OC)cc32)cc1O | 6.4 |  | 0.737 | 5.9 | 0.068 |  | 0.131 | 
COc1cc2c(ccn2-c2ccc3occc3c2)c(OC)c1OC | 0.646 |  | 0.69 | 0.322 | 0.265 |  | 0.537 | 
COc1cc2c(ccn2-c2ccnc3ccccc23)c(OC)c1OC | 0.329 |  | 0.318 | 0.197 | 0.13 |  | 0.216 | 
COc1cc2c(ccn2-c2ccc3c(ccn3C)c2)c(OC)c1OC | 0.074 | 65 | 0.076 | 0.04 | 0.053 | 2.7 | 0.073 | 
COc1cc2c(ccn2-c2ccc3ncccc3c2)c(OC)c1OC | 0.034 | 72 | 0.031 | 0.024 | 0.011 | 2.7 | 0.018 | 
COc1ccc(/C=C\c2cc(OC)c(OC)c(OC)c2)cc1O [COMBRETASTATIN A4] | 0.094 | 97 | 0.0023 | 0.0048 | 0.0007 |  | 0.002 | 
COc1cc2c(ccn2-c2ccc3ncncc3c2)c(OC)c1OC | 8.14 |  | 7.52 | 4.31 | 3.45 |  | 7.95 | 
COc1cc2c(c(OC)c1OC)-c1ccc(OC)c(=O)cc1[C@@H](NC(C)=O)CC2 [COLCHICINE] | 0.015 |  |  | 0.012 | 0.121 |  | 0.01 | 
COc1cc2c(ccn2-c2cccc3c2ccn3C)c(OC)c1OC | 0.044 | 83 | 0.049 | 0.04 | 0.025 | 1.7 | 0.032 | 
COc1ccc(-n2ccc3c(OC)c(OC)c(OC)cc32)cc1 | 0.179 |  | 0.198 | 0.145 | 0.135 |  | 0.186 | 
COc1ccc2c(-n3ccc4c(OC)c(OC)c(OC)cc43)cn(C)c2c1 | 0.081 |  | 0.081 | 0.059 | 0.04 |  | 0.085 | 
COc1cc2c(ccn2-c2ccc(N(C)C)cc2)c(OC)c1OC | 0.148 |  | 0.172 | 0.105 | 0.063 |  | 0.148 | 
